Measured values reported in ChEMBL document CHEMBL2062496, “Identification of a sirtuin 3 inhibitor that displays selectivity over sirtuin 1 and 2” (Eur J Med Chem, 2012).
pIC50: −log10 of the molar value. Activity calls are given as the source filed them. The calls are words filed in the database; no cut-off is given here.

What was measured:
[1] = target: T1, NAD-dependent protein deacetylase sirtuin-1 (Homo sapiens) (UniProt Q96EB6); assay: Inhibition of human SIRT1 assessed as enzyme activity using Fluor-de-Lys as substrate at 1 mM by fluorometry; set-up: scale not given: the % may be the effect or the level left
T1 sequence (whole entry): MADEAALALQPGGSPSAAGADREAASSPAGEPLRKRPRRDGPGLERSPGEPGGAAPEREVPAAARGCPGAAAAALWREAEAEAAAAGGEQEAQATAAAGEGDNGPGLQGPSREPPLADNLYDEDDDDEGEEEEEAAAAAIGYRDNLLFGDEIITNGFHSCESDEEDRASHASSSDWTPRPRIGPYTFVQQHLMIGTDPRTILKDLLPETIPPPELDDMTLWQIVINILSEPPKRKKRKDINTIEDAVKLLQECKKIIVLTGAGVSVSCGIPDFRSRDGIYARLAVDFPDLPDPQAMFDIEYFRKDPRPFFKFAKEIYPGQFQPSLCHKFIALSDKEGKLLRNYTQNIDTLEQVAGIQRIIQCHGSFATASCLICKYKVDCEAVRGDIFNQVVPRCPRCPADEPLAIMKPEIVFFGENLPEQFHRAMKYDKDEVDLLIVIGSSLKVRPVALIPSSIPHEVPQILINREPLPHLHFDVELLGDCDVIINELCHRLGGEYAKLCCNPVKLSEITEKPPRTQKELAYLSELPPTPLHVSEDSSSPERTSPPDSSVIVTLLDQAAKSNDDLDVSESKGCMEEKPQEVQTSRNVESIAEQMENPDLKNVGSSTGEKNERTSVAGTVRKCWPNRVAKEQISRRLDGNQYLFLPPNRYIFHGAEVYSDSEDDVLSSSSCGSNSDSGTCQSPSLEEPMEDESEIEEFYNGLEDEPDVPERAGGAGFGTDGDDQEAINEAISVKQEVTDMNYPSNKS
In short: (§1)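 Commercial Fluor-de-Lys kit, substrate human p53 379–382 peptide (Arg-His-Lys-Lys(Ac)). Human Sirt1 or Sirt2 was incubated with substrate, NAD+ and compound at 1 mM, also tested at 100 µM. Fluorescence scales with Lys382 deacetylation. Activity is expressed relative to control, mean ± S.E.M. of 3–4 replicates.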

[2] = target: T1, NAD-dependent protein deacetylase sirtuin-1 (Homo sapiens); assay: Inhibition of human SIRT1 assessed as enzyme activity using Fluor-de-Lys as substrate at 100 uM by fluorometry; in short: as §1
HeLa = assay: Cytotoxicity against human HeLa cells assessed as cell death after 48 hrs
UO-31 = assay: Growth of human UO31 cells assessed as cell growth at 10 uM after 48 hrs by MTT assay; conditions: UO-31, 48 h
CCRF-CEM = assay: Growth of human CCRF-CEM cells assessed as cell growth at 10 uM after 48 hrs by MTT assay
NCI-H226 = assay: Growth of human NCI-H226 cells assessed as cell growth at 10 uM after 48 hrs by MTT assay; conditions: NCI-H226, 48 h
SR = assay: Growth inhibition of human SR cells assessed as cell growth at 10 uM after 48 hrs by MTT assay; values are per cent of control
M14 = assay: Growth inhibition of human M14 cells assessed as cell growth at 10 uM after 48 hrs by MTT assay; values are per cent of control; conditions: M14, 48 h
K562 = assay: Growth inhibition of human K562 cells assessed as cell growth at 10 uM after 48 hrs by MTT assay; values are per cent of control; conditions: K562, 48 h
KM12 = assay: Growth inhibition of human KM12 cells assessed as cell growth at 10 uM after 48 hrs by MTT assay; values are per cent of control; conditions: KM12, 48 h
A498 = assay: Growth inhibition of human A498 cells assessed as cell growth at 10 uM after 48 hrs by MTT assay; values are per cent of control; conditions: A498, 48 h
ACHN = assay: Growth inhibition of human ACHN cells assessed as cell growth at 10 uM after 48 hrs by MTT assay; values are per cent of control
MCF7 = assay: Growth inhibition of human MCF7 cells assessed as cell growth at 10 uM after 48 hrs by MTT assay; values are per cent of control; conditions: MCF7, 48 h
MOLT-4 = assay: Growth inhibition of human MOLT4 cells assessed as cell growth at 10 uM after 48 hrs by MTT assay; values are per cent of control; conditions: MOLT-4, 48 h
HOP-62 = assay: Growth inhibition of human HOP62 cells assessed as cell growth at 10 uM after 48 hrs by MTT assay; values are per cent of control; conditions: HOP-62, 48 h
SF-268 = assay: Growth inhibition of human SF268 cells assessed as cell growth at 10 uM after 48 hrs by MTT assay; values are per cent of control; conditions: SF-268, 48 h
786-0 = assay: Growth inhibition of human 786-0 cells assessed as cell growth at 10 uM after 48 hrs by MTT assay; values are per cent of control; conditions: 786-0, 48 h
SN12C = assay: Growth inhibition of human SN12C cells assessed as cell growth at 10 uM after 48 hrs by MTT assay; values are per cent of control
BT-549 = assay: Growth inhibition of human BT549 cells assessed as cell growth at 10 uM after 48 hrs by MTT assay; values are per cent of control; conditions: BT-549, 48 h
OVCAR-8 = assay: Growth inhibition of human OVCAR8 cells assessed as cell growth at 10 uM after 48 hrs by MTT assay; values are per cent of control; conditions: OVCAR-8, 48 h
SK-MEL-2 = assay: Growth inhibition of human SK-MEL-2 cells assessed as cell growth at 10 uM after 48 hrs by MTT assay; values are per cent of control; conditions: SK-MEL-2, 48 h
SK-MEL-5 = assay: Growth inhibition of human SK-MEL-5 cells assessed as cell growth at 10 uM after 48 hrs by MTT assay; values are per cent of control; conditions: SK-MEL-5, 48 h
SK-MEL-28 = assay: Growth inhibition of human SK-MEL-28 cells assessed as cell growth at 10 uM after 48 hrs by MTT assay; values are per cent of control; conditions: SK-MEL-28, 48 h

With `c1cncc(-c2cnn[nH]2)c1` the Activity [1] was 88%, the inhibition [2] was “inactive” and the pIC50 (HeLa) was 5.33. The growth, % of control at 10 µM (UO-31) was 76%, the growth, % of control at 10 µM (CCRF-CEM) was 24.8% and the growth, % of control at 10 µM (NCI-H226) was 80.6%. The growth, % of control at 10 µM (SR) was 97.3%, the growth, % of control at 10 µM (M14) was 72.5% and the growth, % of control at 10 µM (K562) was 75.2%. For the same compound, the growth, % of control at 10 µM (KM12) was 116%, the growth, % of control at 10 µM (A498) was 105% and the growth, % of control at 10 µM (ACHN) was 111%. The growth, % of control at 10 µM (MCF7) was 117%, the growth, % of control at 10 µM (MOLT-4) was 101% and the growth, % of control at 10 µM (HOP-62) was 90.9%. For the same compound, the growth, % of control at 10 µM (SF-268) was 113%, the growth, % of control at 10 µM (786-0) was 104% and the growth, % of control at 10 µM (SN12C) was 102%. For the same compound, the growth, % of control at 10 µM (BT-549) was 97.7%, the growth, % of control at 10 µM (OVCAR-8) was 49.8% and the growth, % of control at 10 µM (SK-MEL-2) was 109%. The growth, % of control at 10 µM (SK-MEL-5) was 103% and the growth, % of control at 10 µM (SK-MEL-28) was 106%.
